Screening data from PubChem BioAssay.
CSN inh: inhibitors of human CSN-mediated cullin deneddylation; Q92905; Purified CSN, SCF-Nedd8-OG deneddylation, fluorescence polarization; inhibition, % at 12.5 µM; actives 0.38% (n = 360,000);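 active means pattern-corrected inhibition above about 35%, with an unprinted fluorescence ratio check between 0.5 and 1.5, limit read from the data, passing the limit was not always enough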
Target sequence (Q92905 whole entry, looked up, one chain of several): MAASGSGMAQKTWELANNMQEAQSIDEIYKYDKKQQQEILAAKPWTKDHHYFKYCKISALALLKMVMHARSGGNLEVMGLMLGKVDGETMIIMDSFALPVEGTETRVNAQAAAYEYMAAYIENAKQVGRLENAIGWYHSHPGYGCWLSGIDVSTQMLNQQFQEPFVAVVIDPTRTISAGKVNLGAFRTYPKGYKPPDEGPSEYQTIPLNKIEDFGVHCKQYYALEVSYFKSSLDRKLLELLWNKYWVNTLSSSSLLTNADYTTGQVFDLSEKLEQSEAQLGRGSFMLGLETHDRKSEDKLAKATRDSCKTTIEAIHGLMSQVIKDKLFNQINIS
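Assay system: HEK293T-derived human Csn5 enzyme; quantity: 0.24 nM enzyme; medium: Tris/NaCl/DTT buffer, pH 7.5; also added: substrate SCFSkp2-Nedd8OG, 10 nM; doses: 12.5 µM compound; schedule: 90 min reaction at room temperature; signal: FP; read-out: % inhibition of substrate cleavage by Csn5; benchmarks: substrate-only high control, full reaction low control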
ATG4B inhibitor: inhibitors of human ATG4B cysteine protease | inhibition, % at 8.33 µM | ATG4B cleavage of LC3-PLA2, NBD-HPC fluorescence, 1 h | actives 0.51% (n = 340,000) | AID 504462
TPT1 inh: inhibitors of Candida albicans tRNA 2'-phosphotransferase TPT1. recombinant caTPT1, FP RNA substrate dephosphorylation. inhibition, % at 5 µM. actives 0.81% (n = 300,000). AID 1962;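 active means inhibition above the mean of all tested compounds plus 3 SD, set per screening campaign, cut at about 24% in these data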
HNF4A DNA FP: change in binding of human HNF4 alpha to DNA. AID 1224865. HNF4a-FITC DNA binding, fluorescence polarization, 1 h. P41235. activity change, % at 10 µM. actives 0.3% (n = 360,000); in the data active means activity change above about 30%, passing the limit was not always enough
Rpn11 inh: inhibitors of human proteasome Rpn11 | O00487 | human 26S proteasome, Ub4-pepOG fluorescence polarization; 20S core pre-blocked with epoxomicin | inhibition, % at 20 µM | actives 0.59% (n = 360,000);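 active means inhibition at 20 µM, scaled to each plate's controls, above about 33%, limit read from the data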
SENP1 FRET inh: inhibitors of human SENP1 SUMO protease catalytic domain | recombinant SENP1 catalytic domain, CyPet-SUMO1-YPet FRET cleavage | inhibition, % at 10 µM | actives 0.21% (n = 360,000) | AID 624204;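 active means inhibition at least 30% at 10 µM, raw YFP signal under a set limit, fluorescence ratio 0.5 to 1.5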
Target sequence (Q9P0U3 419-644 limits assumed): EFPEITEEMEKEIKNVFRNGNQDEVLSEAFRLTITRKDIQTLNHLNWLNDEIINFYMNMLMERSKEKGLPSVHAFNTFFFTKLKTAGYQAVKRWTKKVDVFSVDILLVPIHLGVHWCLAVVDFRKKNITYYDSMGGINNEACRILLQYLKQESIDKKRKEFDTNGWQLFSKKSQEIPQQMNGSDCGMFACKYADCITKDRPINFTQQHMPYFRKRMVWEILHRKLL
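Test system: human SENP1 catalytic domain; medium: Tris pH 8 buffer plus EDTA, NaCl, BME, BSA, NP40, catalase; incubation: 50 min reaction at room temperature; technique: FRET, CFP and YFP emission; controls: no-enzyme low control and enzyme-plus-DMSO high control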
Rpn11 confirm: confirmation of human proteasome Rpn11 inhibitors; shares compounds with Rpn11 inh; purified human 26S proteasome, Ub4-pepOG fluorescence polarization; proteasome pretreated with epoxomicin; inhibition, % at 20 µM; actives 29% (n = 1,900)
MMP-2 inh: MMP-2 (human) inhibition counter-screen; actives 4% (n = 1,900); shares compounds with Rpn11 inh; AID 602330; recombinant MMP-2, FRET peptide cleavage fluorescence; inhibition, % at 20 µM;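 further: human MMP-2 activated beforehand with APMA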
Thrombin FP: counter-screen for RPN11 inhibitors: inhibition of bovine thrombin. inhibition, % at 20 µM. bovine thrombin cleavage of Ub4-pepOG, fluorescence polarization. AID 602333. shares compounds with Rpn11 inh. actives 13% (n = 1,900);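 active means mean inhibition at least 40% at 20 µM, or signal 3 deviations below plate average, so some actives read negative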
Numbers stand for hits. Hits are enriched below; roughly 2% of the tested compounds scored in any of these assays. Unless noted, no stated cut-off is given here; in the data, active means inhibition above about 40%; inactive means the rest.

How did O=C(Nc1cccc(Cl)c1N1CCCC1)c1ccc([N+](=O)[O-])o1 do in these assays?
CSN inh: inactive; ATG4B inhibitor: inactive; TPT1 inh: inactive; HNF4A DNA FP: inactive; Rpn11 inh: inactive; SENP1 FRET inh: inactive

What do the screens show for `COc1ccc(C(=O)N/C(=C/c2ccco2)C(=O)N2CCCCCC2)cc1`?
CSN inh: inactive; ATG4B inhibitor: inactive; TPT1 inh: inactive; HNF4A DNA FP: inactive; Rpn11 inh: 50; SENP1 FRET inh: inactive; Rpn11 confirm: inactive; MMP-2 inh: inactive; Thrombin FP: inactive

Results for CC(C)C[C@H]1CNC(=O)C(=O)N1CC1CCN(CCc2ccccc2)CC1 ?
CSN inh: inactive; HNF4A DNA FP: inactive; Rpn11 inh: inactive; SENP1 FRET inh: inactive

What do the screens show for `O=C1Oc2ccccc2C(=O)/C1=C\N1CCN(c2ccccc2)CC1`?
CSN inh: inactive; ATG4B inhibitor: inactive; TPT1 inh: inactive; HNF4A DNA FP: inactive; Rpn11 inh: inactive; SENP1 FRET inh: inactive

What do the screens show for `NC(=O)CC(NC(=O)c1ccc(Br)cc1)c1ccc(NC2CCCCCC2)c([N+](=O)[O-])c1` (stereo not given)?
CSN inh: inactive; ATG4B inhibitor: inactive; TPT1 inh: inactive; HNF4A DNA FP: inactive; Rpn11 inh: 43; SENP1 FRET inh: inactive; Rpn11 confirm: 40; MMP-2 inh: inactive; Thrombin FP: inactive

Results for CCOC(=O)C1(C)CCN1C(=O)c1ccc(C(=O)OC)cc1 (stereo not given) ?
CSN inh: inactive; HNF4A DNA FP: inactive; Rpn11 inh: inactive; SENP1 FRET inh: inactive

Results for CC(C)c1ccc2c(c1)C(c1cccs1)=NNC(c1ccncc1)=N2 ?
CSN inh: inactive; ATG4B inhibitor: inactive; TPT1 inh: inactive; HNF4A DNA FP: inactive; Rpn11 inh: inactive; SENP1 FRET inh: inactive

Results for Cc1cc(NC(=O)CCC(=O)N(c2ccccc2)C(C(=O)NC2CCCC2)c2ccccc2)no1 (stereo not given) ?
CSN inh: inactive; ATG4B inhibitor: inactive; TPT1 inh: inactive; HNF4A DNA FP: inactive; Rpn11 inh: 44; SENP1 FRET inh: inactive; Rpn11 confirm: inactive; MMP-2 inh: inactive; Thrombin FP: inactive

What do the screens show for `COc1cc(/C=C/C(=O)O)ccc1OS(=O)(=O)c1c(C)cc(C)cc1C`?
CSN inh: inactive; ATG4B inhibitor: inactive; HNF4A DNA FP: inactive; Rpn11 inh: inactive; SENP1 FRET inh: inactive

What do the screens show for `C/C(=N\NS(=O)(=O)c1ccc([N+](=O)[O-])cc1)c1ccc2c(c1)OCO2`?
CSN inh: inactive; ATG4B inhibitor: inactive; HNF4A DNA FP: inactive; Rpn11 inh: inactive; SENP1 FRET inh: inactive

What do the screens show for `NS(=O)(=O)c1ccc(NC(=O)c2cccc(N3C(=O)c4ccccc4C3=O)c2)cc1`?
CSN inh: inactive; ATG4B inhibitor: inactive; TPT1 inh: inactive; HNF4A DNA FP: inactive; Rpn11 inh: 79; SENP1 FRET inh: inactive; Rpn11 confirm: 82; MMP-2 inh: inactive; Thrombin FP: inactive

What do the screens show for `CCOc1ccc(S(=O)(=O)NCCC(=O)N2CCN(c3ncccn3)CC2)cc1`?
CSN inh: inactive; ATG4B inhibitor: inactive; HNF4A DNA FP: inactive; Rpn11 inh: inactive; SENP1 FRET inh: inactive

Results for CCOC(=O)C1=C(O)/C(=C/c2ccc(-c3ccccc3C(=O)O)o2)SC1=Nc1ccc(OC)cc1 ?
CSN inh: inactive; ATG4B inhibitor: inactive; HNF4A DNA FP: inactive; Rpn11 inh: 52; SENP1 FRET inh: inactive; Rpn11 confirm: 60; MMP-2 inh: inactive; Thrombin FP: 41

How did Oc1cc(O)c(CN2CCOCC2)cc1CN1CCOCC1 do in these assays?
CSN inh: inactive; ATG4B inhibitor: inactive; HNF4A DNA FP: inactive; Rpn11 inh: inactive; SENP1 FRET inh: inactive

How did O=C(CCCN1C(=O)/C(=C\c2cccs2)SC1=S)Nc1ccccn1 do in these assays?
CSN inh: inactive; ATG4B inhibitor: inactive; TPT1 inh: inactive; HNF4A DNA FP: inactive; Rpn11 inh: 34; SENP1 FRET inh: inactive; Rpn11 confirm: inactive; MMP-2 inh: inactive; Thrombin FP: inactive

What do the screens show for `O=C(Cn1nnc(-c2ccccc2)n1)N=Nc1c(O)[nH]c2ccccc12`?
CSN inh: inactive; ATG4B inhibitor: inactive; TPT1 inh: inactive; HNF4A DNA FP: inactive; Rpn11 inh: 64; SENP1 FRET inh: inactive; Rpn11 confirm: inactive; MMP-2 inh: inactive; Thrombin FP: inactive

Results for CC(C)(C)OC(=O)N(CCc1ccccc1)Cc1cccc(OCc2cccc(NC(=O)C3CC3)c2)c1 ?
CSN inh: inactive; HNF4A DNA FP: inactive; Rpn11 inh: inactive; SENP1 FRET inh: inactive

Results for Cc1sc(NC(=O)c2cccs2)c(C(=O)OC(C)C)c1C ?
CSN inh: inactive; ATG4B inhibitor: inactive; TPT1 inh: inactive; HNF4A DNA FP: inactive; Rpn11 inh: 50; SENP1 FRET inh: inactive; Rpn11 confirm: inactive; MMP-2 inh: inactive; Thrombin FP: inactive

Results for N#CCSc1nc2cc(C(=O)N3CCC(C(N)=O)CC3)ccc2c2nc3ccccc3n12 ?
CSN inh: inactive; ATG4B inhibitor: inactive; TPT1 inh: inactive; HNF4A DNA FP: inactive; Rpn11 inh: 34; SENP1 FRET inh: inactive; Rpn11 confirm: inactive; MMP-2 inh: inactive; Thrombin FP: inactive

What do the screens show for `Cc1cccc2c1c1ccc3c(c1n2C)C(=O)C=CC3=O`?
CSN inh: inactive; ATG4B inhibitor: inactive; HNF4A DNA FP: inactive; Rpn11 inh: 42.1; SENP1 FRET inh: inactive; Rpn11 confirm: inactive; MMP-2 inh: inactive; Thrombin FP: inactive

What do the screens show for `COc1ccc(-c2csc(N3CCN(C(=O)c4ccco4)CC3)n2)cc1`?
CSN inh: inactive; ATG4B inhibitor: inactive; TPT1 inh: inactive; HNF4A DNA FP: inactive; Rpn11 inh: inactive; SENP1 FRET inh: inactive

What do the screens show for `S=c1[nH]nc(-c2cc(-c3ccccc3)n[nH]2)n1/N=C/c1cccc(Cl)c1`?
CSN inh: inactive; ATG4B inhibitor: inactive; TPT1 inh: inactive; HNF4A DNA FP: inactive; Rpn11 inh: 177.3; SENP1 FRET inh: inactive; Rpn11 confirm: 156.6; MMP-2 inh: inactive; Thrombin FP: 81.5
